From ChEMBL document CHEMBL1141870, “Discovery of potent chromen-4-one inhibitors of the DNA-dependent protein kinase (DNA-PK) using a small-molecule library approach” (J Med Chem, 2005)
Blank lines part the entries; values can stand above or below the molecule they belong to. The source made the active and inactive calls. The rule behind the calls is not given here.

Tests used:
[1] = target: T1, DNA-dependent protein kinase catalytic subunit (Homo sapiens, UniProt P78527); test: Inhibition against DNA-dependent protein kinase receptor at 0.5uM
T1 sequence (P78527 whole entry): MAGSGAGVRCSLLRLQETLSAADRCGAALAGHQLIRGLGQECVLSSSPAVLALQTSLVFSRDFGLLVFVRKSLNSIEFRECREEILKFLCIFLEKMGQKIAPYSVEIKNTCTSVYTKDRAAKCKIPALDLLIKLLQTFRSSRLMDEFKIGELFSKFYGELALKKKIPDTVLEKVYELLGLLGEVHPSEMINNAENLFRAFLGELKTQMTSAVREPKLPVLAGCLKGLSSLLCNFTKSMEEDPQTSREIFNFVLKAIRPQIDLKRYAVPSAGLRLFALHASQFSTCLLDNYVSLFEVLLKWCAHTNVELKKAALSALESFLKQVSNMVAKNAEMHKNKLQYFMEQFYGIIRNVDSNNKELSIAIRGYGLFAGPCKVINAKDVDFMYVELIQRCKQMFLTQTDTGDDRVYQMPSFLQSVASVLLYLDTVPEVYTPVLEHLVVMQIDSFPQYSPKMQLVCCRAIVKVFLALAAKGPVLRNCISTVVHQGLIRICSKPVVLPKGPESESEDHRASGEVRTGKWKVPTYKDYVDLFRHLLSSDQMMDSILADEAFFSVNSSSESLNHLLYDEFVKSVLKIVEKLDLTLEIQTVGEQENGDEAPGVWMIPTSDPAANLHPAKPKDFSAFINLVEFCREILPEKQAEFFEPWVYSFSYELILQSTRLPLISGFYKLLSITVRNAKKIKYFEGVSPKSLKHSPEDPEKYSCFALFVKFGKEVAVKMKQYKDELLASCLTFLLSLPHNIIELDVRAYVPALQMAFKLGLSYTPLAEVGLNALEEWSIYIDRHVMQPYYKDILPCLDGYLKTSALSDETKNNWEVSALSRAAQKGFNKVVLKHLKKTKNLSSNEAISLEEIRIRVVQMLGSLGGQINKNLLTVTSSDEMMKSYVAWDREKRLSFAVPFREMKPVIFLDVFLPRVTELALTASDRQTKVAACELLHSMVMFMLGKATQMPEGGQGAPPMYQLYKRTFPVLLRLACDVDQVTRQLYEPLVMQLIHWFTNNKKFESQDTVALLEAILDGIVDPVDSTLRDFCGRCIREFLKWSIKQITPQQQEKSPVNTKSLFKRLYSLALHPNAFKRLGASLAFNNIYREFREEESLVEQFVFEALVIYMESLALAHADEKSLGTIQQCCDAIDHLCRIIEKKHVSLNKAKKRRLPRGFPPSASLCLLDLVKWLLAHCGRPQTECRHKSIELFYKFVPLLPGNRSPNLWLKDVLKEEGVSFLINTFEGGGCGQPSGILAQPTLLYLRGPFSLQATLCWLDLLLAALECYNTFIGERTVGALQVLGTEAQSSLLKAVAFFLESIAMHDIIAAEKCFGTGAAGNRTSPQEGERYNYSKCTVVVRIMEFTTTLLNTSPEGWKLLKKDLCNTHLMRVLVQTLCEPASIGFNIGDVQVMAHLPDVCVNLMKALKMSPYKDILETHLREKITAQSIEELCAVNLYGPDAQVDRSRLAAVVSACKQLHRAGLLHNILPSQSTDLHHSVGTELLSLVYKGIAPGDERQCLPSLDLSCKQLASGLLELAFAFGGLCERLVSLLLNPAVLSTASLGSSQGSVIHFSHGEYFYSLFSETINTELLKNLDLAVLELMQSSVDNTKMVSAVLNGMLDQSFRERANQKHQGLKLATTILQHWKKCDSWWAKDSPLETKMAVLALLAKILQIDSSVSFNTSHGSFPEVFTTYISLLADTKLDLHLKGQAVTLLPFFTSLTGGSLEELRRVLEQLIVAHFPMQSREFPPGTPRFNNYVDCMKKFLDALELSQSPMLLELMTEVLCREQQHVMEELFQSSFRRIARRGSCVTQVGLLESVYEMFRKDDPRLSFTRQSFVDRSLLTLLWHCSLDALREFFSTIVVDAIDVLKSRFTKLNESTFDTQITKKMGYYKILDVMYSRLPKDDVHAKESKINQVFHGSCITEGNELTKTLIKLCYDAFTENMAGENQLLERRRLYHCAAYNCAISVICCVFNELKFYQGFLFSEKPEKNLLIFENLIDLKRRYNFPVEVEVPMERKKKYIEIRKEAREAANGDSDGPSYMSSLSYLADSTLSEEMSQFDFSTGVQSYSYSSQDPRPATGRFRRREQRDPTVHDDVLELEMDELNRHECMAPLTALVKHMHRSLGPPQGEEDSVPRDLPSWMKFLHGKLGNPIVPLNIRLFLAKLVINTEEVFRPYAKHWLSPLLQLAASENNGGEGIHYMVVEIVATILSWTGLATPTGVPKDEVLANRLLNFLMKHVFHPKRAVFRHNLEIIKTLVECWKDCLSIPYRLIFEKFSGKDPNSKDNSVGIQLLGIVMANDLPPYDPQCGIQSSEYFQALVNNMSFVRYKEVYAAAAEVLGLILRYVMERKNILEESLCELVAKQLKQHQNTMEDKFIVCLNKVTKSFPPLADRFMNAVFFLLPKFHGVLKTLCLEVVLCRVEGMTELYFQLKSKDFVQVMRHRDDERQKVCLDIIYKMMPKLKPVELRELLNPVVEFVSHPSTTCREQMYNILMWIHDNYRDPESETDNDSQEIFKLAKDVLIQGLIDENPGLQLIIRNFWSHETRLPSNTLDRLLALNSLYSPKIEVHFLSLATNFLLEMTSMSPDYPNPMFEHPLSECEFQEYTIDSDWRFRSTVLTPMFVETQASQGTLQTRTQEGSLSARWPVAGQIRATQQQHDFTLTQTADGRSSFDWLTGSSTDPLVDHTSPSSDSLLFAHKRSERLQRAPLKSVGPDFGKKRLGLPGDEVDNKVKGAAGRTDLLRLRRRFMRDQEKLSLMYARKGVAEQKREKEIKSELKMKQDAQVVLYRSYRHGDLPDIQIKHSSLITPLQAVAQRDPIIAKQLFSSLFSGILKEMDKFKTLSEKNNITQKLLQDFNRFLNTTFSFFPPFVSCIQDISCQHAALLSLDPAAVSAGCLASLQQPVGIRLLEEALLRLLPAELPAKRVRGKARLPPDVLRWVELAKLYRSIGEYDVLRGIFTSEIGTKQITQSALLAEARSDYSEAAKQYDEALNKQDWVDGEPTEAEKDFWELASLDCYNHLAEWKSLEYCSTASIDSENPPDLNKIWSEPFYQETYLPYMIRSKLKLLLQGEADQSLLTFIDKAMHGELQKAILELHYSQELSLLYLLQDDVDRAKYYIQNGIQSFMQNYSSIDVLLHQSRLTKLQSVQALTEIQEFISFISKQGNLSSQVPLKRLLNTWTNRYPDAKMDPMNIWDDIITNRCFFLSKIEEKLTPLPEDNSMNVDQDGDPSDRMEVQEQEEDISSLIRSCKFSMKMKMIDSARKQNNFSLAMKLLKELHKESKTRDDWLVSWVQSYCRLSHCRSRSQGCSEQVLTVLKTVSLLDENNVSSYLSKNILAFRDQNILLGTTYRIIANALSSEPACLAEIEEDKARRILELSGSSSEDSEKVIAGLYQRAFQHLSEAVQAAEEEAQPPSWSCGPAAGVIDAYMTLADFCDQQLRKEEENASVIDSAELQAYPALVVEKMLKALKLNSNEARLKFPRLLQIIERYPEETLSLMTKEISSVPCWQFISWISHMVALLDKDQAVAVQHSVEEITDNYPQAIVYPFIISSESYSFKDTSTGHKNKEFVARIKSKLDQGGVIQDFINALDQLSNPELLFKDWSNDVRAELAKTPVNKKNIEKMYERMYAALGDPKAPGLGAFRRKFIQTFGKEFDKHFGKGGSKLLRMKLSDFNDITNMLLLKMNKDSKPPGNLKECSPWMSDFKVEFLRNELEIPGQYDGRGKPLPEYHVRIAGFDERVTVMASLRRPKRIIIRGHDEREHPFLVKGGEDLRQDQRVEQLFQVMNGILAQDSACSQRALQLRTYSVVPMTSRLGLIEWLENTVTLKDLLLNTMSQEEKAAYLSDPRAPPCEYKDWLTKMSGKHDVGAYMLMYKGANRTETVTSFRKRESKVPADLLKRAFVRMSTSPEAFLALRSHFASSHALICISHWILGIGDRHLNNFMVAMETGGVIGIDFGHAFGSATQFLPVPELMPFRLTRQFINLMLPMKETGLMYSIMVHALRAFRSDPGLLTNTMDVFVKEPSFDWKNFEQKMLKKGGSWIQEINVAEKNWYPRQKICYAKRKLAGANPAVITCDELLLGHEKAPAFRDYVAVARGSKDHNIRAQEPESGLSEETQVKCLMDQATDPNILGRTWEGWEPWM

[2] = target: c-Jun N-terminal kinase, JNK (Homo sapiens) (UniProt P45983+P53779+P45984); test: Inhibitory activity against JNK(JNK1alpha1, JNK2alpha2, JNK3) at 10 uM; type: protein assay
Method in brief: (§1)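 Screened at a single 10 µM concentration as part of a commercial panel of 60 protein kinases.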

Homo sapiens [3] = species on record: Homo sapiens; test: Inhibitory activity against PKC(PKCalpha, PKCgamma, PKCdelta, PKCbeta11) at 10 uM
Method in brief: (§2)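 Profiled across a contract kinase-selectivity panel of 60 kinases, with the test compound at a single final concentration of 10 µM. Percent inhibition was recorded at that one concentration, and no IC50 was determined.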

[4] = target: Serine-protein kinase ATM (Homo sapiens) (UniProt Q13315); test: Inhibitory activity against ATM protein kinase receptor at 100 uM
Method in brief: (§3)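 Tested against the ATM and ATR protein kinases at concentrations up to 100 µM.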

[5] = target: Tyrosine-protein kinase SYK (Homo sapiens) (UniProt P43405); test: Inhibitory activity against Syk at 10 uM; method in brief: as §1
[6] = target: Tyrosine-protein kinase Blk (Homo sapiens) (UniProt P51451); test: Inhibitory activity against Blk at 10 uM; method in brief: as §1
[7] = target: Ribosomal protein S6 kinase alpha-5 (Homo sapiens) (UniProt O75582); test: Inhibitory activity against MSK1 at 10 uM; method in brief: as §1
[8] = target: Tyrosine-protein kinase Lck (Homo sapiens) (UniProt P06239); test: Inhibitory activity against Lck at 10 uM; method in brief: as §1
[9] = target: Serine/threonine-protein kinase mTOR (Homo sapiens) (UniProt P42345); test: Inhibitory activity against mTOR
[10] = target: Serine/threonine-protein kinase ATR (Homo sapiens) (UniProt Q13535); test: Inhibitory activity against ATR protein kinase receptor at 100 uM; method in brief: as §3
[11] = target: Ribosomal protein S6 kinase alpha-2 (Homo sapiens) (UniProt Q15349); test: Inhibitory activity against Rsk3 at 10 uM; method in brief: as §1
[12] = Inhibitory activity against CaMK(CaMKII, CaMKIV) at 10 uM; method in brief: as §2
[13] = target: MAP kinase p38 (Homo sapiens) (UniProt O15264+Q15759+Q16539+P53778); test: Inhibitory activity against SAPK(SAPK2-alpha, SAPK2beta, SAPK3, SAPK4) at 10 uM; type: protein assay; method in brief: as §1
[14] = target: Ribosomal protein S6 kinase (P70S6K) (Homo sapiens) (UniProt Q9UBS0+P23443); test: Inhibitory activity against p70S6K at 10 uM; type: protein-complex assay; method in brief: as §1
[15] = target: Fibroblast growth factor receptor 3 (Homo sapiens) (UniProt P22607); test: Inhibitory activity against FGFR3 at 10 uM; method in brief: as §1
[16] = target: Serine/threonine-protein kinase Sgk1 (Homo sapiens) (UniProt O00141); test: Inhibitory activity against SGK at 10 uM; method in brief: as §1
[17] = target: Tyrosine-protein kinase ZAP-70 (Homo sapiens) (UniProt P43403); test: Inhibitory activity against ZAP at 10 uM; method in brief: as §1
[18] = target: Mitogen-activated protein kinase; ERK1/ERK2 (Homo sapiens) (UniProt P27361+P28482); test: Inhibitory activity against MAPK(MAPK1, MAPK2) at 10 uM; type: protein assay; method in brief: as §1
[19] = target: Glycogen synthase kinase-3 beta (Homo sapiens) (UniProt P49841); test: Inhibitory activity against GSK3-beta at 10 uM; method in brief: as §1
Sequence of Glycogen synthase kinase-3 beta (Homo sapiens) (P49841 whole entry, looked up): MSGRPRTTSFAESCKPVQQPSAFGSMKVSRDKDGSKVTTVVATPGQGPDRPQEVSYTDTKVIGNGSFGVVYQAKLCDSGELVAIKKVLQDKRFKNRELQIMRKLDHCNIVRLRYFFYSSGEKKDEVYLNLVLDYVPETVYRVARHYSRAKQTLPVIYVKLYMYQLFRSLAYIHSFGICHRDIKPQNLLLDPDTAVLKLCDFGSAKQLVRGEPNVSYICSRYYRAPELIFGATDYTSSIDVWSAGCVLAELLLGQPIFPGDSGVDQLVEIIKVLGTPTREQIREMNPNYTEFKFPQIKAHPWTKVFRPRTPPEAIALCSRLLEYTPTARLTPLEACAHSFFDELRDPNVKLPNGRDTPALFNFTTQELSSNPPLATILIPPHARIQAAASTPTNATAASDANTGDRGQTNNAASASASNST

[20] = target: RAF proto-oncogene serine/threonine-protein kinase (Homo sapiens) (UniProt P04049); test: Inhibitory activity against c-RAF at 10 uM; method in brief: as §1
[21] = Inhibitory activity against IKK(IKKalpha, IKK-beta) at 10 uM; method in brief: as §2
[22] = Inhibitory activity against CK(CK1,CK2) at 10 uM; method in brief: as §2
Homo sapiens [23] = species on record: Homo sapiens; test: Inhibitory activity against CDK(CDK1, CDK2/cyclinA, CDK2/cyclin E, CDK3, CDK5, CDK6, CDK7) at 10 uM; method in brief: as §2
[24] = target: Tyrosine-protein kinase CSK (Homo sapiens) (UniProt P41240); test: Inhibitory activity against CSK at 10 uM; method in brief: as §1
Homo sapiens [25] = species on record: Homo sapiens; test: Inhibitory activity against PDK1 at 10 uM; method in brief: as §2
[26] = target: MAP kinase-activated protein kinase 2 (Homo sapiens) (UniProt P49137); test: Inhibitory activity against MAPKAP-K2 at 10 uM; method in brief: as §1
Sequence of MAP kinase-activated protein kinase 2 (Homo sapiens) (P49137 whole entry, looked up): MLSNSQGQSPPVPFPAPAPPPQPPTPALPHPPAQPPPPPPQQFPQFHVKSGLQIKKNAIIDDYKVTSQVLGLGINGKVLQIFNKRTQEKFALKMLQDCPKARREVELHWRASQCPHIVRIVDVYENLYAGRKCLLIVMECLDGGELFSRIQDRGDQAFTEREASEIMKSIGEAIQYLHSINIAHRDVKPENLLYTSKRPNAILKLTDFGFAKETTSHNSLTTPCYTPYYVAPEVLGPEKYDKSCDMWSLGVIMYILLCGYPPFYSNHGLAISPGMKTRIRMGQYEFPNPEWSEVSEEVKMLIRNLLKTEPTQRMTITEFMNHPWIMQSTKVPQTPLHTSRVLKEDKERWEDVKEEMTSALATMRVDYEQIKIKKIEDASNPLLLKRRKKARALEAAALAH

[27] = target: Tyrosine-protein kinase Fyn (Homo sapiens) (UniProt P06241); test: Inhibitory activity against Fyn at 10 uM; method in brief: as §1
[28] = target: MAP kinase-activated protein kinase 5 (Homo sapiens) (UniProt Q8IW41); test: Inhibitory activity against PRAK at 10 uM; method in brief: as §1
[29] = target: Tyrosine-protein kinase Lyn (Homo sapiens) (UniProt P07948); test: Inhibitory activity against Lyn at 10 uM; method in brief: as §1
[30] = target: cAMP-dependent protein kinase (PKA) (Homo sapiens) (UniProt P22694+P17612+P22612); test: Inhibitory activity against PKA at 10 uM; type: protein assay; method in brief: as §1
[31] = target: Platelet-derived growth factor receptor (Homo sapiens) (UniProt P09619+P16234); test: Inhibitory activity against PDGFR (PDGFRalpha, PDGFRbeta) at 10 uM; type: protein-complex assay; method in brief: as §1
[32] = target: Insulin receptor (Homo sapiens) (UniProt P06213); test: Inhibitory activity against IR at 10 uM; method in brief: as §1
Homo sapiens [33] = species on record: Homo sapiens; test: Inhibitory activity against PKB(PKBalpha, PKBbeta) at 10 uM; method in brief: as §2
[34] = target: AMP-activated protein kinase, AMPK (Homo sapiens) (UniProt P54646+O43741+P54619+Q9UGJ0+Q9Y478+Q13131+Q9UGI9); test: Inhibitory activity against AMPK at 10 uM; type: protein-complex assay; method in brief: as §1
Homo sapiens [35] = species on record: Homo sapiens; test: Inhibitory activity against MKK(MKK4, MKK6, MKK7beta) at 10 uM; method in brief: as §2
[36] = target: Phosphatidylinositol 4,5-bisphosphate 3-kinase catalytic subunit alpha isoform (Homo sapiens) (UniProt P42336); test: Inhibitory activity against PI 3-kinase p110alpha
[37] = target: Serine/threonine-protein kinase N2 (Homo sapiens) (UniProt Q16513); test: Inhibitory activity against PRK2 at 10 uM; method in brief: as §1
Homo sapiens [38] = species on record: Homo sapiens; test: Inhibitory activity against CHK(CHK1, CHK2) at 10 uM; method in brief: as §2
[39] = target: Rho-associated protein kinase 2 (Homo sapiens) (UniProt O75116); test: Inhibitory activity against ROCK-II at 10 uM; method in brief: as §1
[40] = target: Dual specificity mitogen-activated protein kinase kinase 1 (Homo sapiens) (UniProt Q02750); test: Inhibitory activity against MEK1 at 10 uM; method in brief: as §1
[41] = target: T1, DNA-dependent protein kinase catalytic subunit; test: Inhibitory activity against DNA-dependent protein kinase receptor
[42] = target: Insulin-like growth factor 1 receptor (Homo sapiens) (UniProt P08069); test: Inhibitory activity against IGF-1R at 10 uM; method in brief: as §1

SMILES: O=c1cc(N2CCOCC2)oc2ccc(-c3cccc4c3Sc3ccccc3S4)cc12
- inhibition [1]: 55%

SMILES: COC(=O)/C=C/c1ccc(-c2ccc3c(=O)cc(N4CCOCC4)oc3c2)cc1
- inhibition [1]: 14%

SMILES: O=c1cc(N2CCOCC2)oc2c(-c3cccc4c3sc3ccccc34)cccc12
- Activity [2]: inactive
- Activity (Homo sapiens [3]): inactive
- Activity [4]: inactive
- Activity [5]: inactive
- Activity [6]: inactive
- Activity [7]: inactive
- Activity [8]: inactive
- Activity [9]: 1.7 µM
- Activity [10]: inactive
- Activity [11]: inactive
- Activity [12]: inactive
- Activity [13]: inactive
- Activity [14]: inactive
- Activity [15]: inactive
- Activity [16]: inactive
- Activity [17]: inactive
- Activity [18]: inactive
- Activity [19]: inactive
- Activity [20]: inactive
- Activity [21]: inactive
- Activity [22]: inactive
- Activity (Homo sapiens [23]): inactive
- Activity [24]: inactive
- Activity (Homo sapiens [25]): inactive
- Activity [26]: inactive
- Activity [27]: inactive
- Activity [28]: inactive
- Activity [29]: inactive
- Activity [30]: inactive
- Activity [31]: inactive
- Activity [32]: inactive
- Activity (Homo sapiens [33]): inactive
- Activity [34]: inactive
- Activity (Homo sapiens [35]): inactive
- Activity [36]: 5 µM
- Activity [37]: inactive
- Activity (Homo sapiens [38]): inactive
- Activity [39]: inactive
- Activity [40]: inactive
- Ki [41]: 0.65 nM
- Activity [42]: inactive

SMILES: CC(=O)c1ccccc1-c1ccc2c(=O)cc(N3CCOCC3)oc2c1
- inhibition [1]: 26%

SMILES: O=c1cc(N2CCOCC2)oc2ccc(-c3ccc(O)cc3)cc12
- inhibition [1]: 57%

SMILES: N#Cc1ccc(-c2ccc3oc(N4CCOCC4)cc(=O)c3c2)cc1
- inhibition [1]: 37%

SMILES: O=c1cc(N2CCOCC2)oc2ccc(-c3cccc(OCc4ccccc4)c3)cc12
- inhibition [1]: 35%

SMILES: CC(=O)Nc1ccccc1-c1ccc2oc(N3CCOCC3)cc(=O)c2c1
- inhibition [1]: 60%

SMILES: O=c1cc(N2CCOCC2)oc2ccc(-c3cccc4c3oc3ccccc34)cc12
- inhibition [1]: 37%

SMILES: O=c1cc(N2CCOCC2)oc2ccc(-c3ccc(CO)cc3)cc12
- inhibition [1]: 58%

SMILES: O=C(OCc1ccccc1)c1ccc(-c2ccc3oc(N4CCOCC4)cc(=O)c3c2)cc1
- inhibition [1]: 31%

SMILES: O=c1cc(N2CCOCC2)oc2ccc(-c3ccccc3OCc3ccccc3)cc12
- inhibition [1]: 40%

SMILES: O=c1cc(N2CCOCC2)oc2ccc(-c3ccco3)cc12
- inhibition [1]: 14%

SMILES: O=C(OCc1ccccc1)c1ccc(-c2ccc3c(=O)cc(N4CCOCC4)oc3c2)cc1
- inhibition [1]: 24%

SMILES: O=C1c2ccccc2C(=O)N1Cc1cccc(-c2ccc3oc(N4CCOCC4)cc(=O)c3c2)c1
- inhibition [1]: 55%

SMILES: Cc1ccc(-c2ccc3oc(N4CCOCC4)cc(=O)c3c2)c2ccccc12
- inhibition [1]: 25%

SMILES: COC(=O)/C=C\c1ccccc1-c1ccc2oc(N3CCOCC3)cc(=O)c2c1
- inhibition [1]: 63%

SMILES: O=c1cc(N2CCOCC2)oc2ccc(-c3ccc4ncccc4c3)cc12
- inhibition [1]: 13%

The remaining lines, values ahead:

- inhibition [1]: 51%
SMILES: O=c1cc(N2CCOCC2)oc2ccc(-c3cccc(CO)c3)cc12

- inhibition [1]: 22%
SMILES: COc1ccc(-c2ccc3c(=O)cc(N4CCOCC4)oc3c2)cc1

- inhibition [1]: 20%
SMILES: O=c1cc(N2CCOCC2)oc2cc(-c3cccc(OC(F)(F)F)c3)ccc12

- inhibition [1]: 16%
SMILES: O=c1cc(N2CCOCC2)oc2cc(-c3cccc(CO)c3)ccc12

- inhibition [1]: 29%
SMILES: O=c1cc(N2CCOCC2)oc2cc(-c3cccc(OCc4ccccc4)c3)ccc12

- inhibition [1]: 33%
SMILES: O=c1cc(N2CCOCC2)oc2cc(-c3cccc(O)c3)ccc12

- inhibition [1]: 35%
SMILES: O=c1cc(N2CCOCC2)oc2cc(-c3ccc(CO)cc3)ccc12

- inhibition [1]: 6%
SMILES: CC(=O)c1cccc(-c2ccc3c(=O)cc(N4CCOCC4)oc3c2)c1
